Measured values of several laboratories.
Each line is one published result; the experiments were not run side by side.
Target: Mitogen-activated protein kinase 3 (MAPK3, Homo sapiens, UniProt P27361)

Structure (SMILES)	observed	action	method	concentration	measurement	value
Cn1cc(-c2cc(F)cc(N3CCn4c(cc5c4CCCC5)C3=O)c2CO)cc(Nc2ccc(N3CCN(C4COC4)CC3)cn2)c1=O	enzyme activity	inhibitor	–	0.1 µM	inhibition	14%
Cc1nn(C)cc1-c1nc2c(N3CCN(Cc4ccc(Cl)cc4)CC3)c(Cl)cnc2[nH]1	binding	–	competition with immobilised ligand	1 µM	remaining binding	100%
CC(C)(C)c1cc(C=C(C#N)C#N)cc(Br)c1O	enzyme activity	inhibitor	–	0.5 µM	remaining activity	105%
Cn1cncc1[C@@](O)(COc1ccc(C#N)cc1-c1ccc(OC(F)(F)F)cc1)c1ccc(C#N)cc1	cell-free assay	–	competition with immobilised ligand	1 µM	remaining binding	83%
O=c1[nH]c2ccccc2n1C1CCN(Cc2ccc(-c3[nH]c4cc5ncnc5cc4nc3-c3ccccc3)cc2)CC1	cell-free assay	–	–	0.5 µM	remaining signal	118%
C[C@@H](O)[C@H](N)C(=O)N1CCC[C@H]1C(=O)N1CCC[C@H]1C(=O)N[C@H](C(N)=O)[C@@H](C)O	enzyme activity	inhibitor	–	30 µM	inhibition	3%
N#CC1(c2ccccn2)CCN(Cc2cc(C(=O)O)c(=O)n3ccccc23)CC1	cell-free assay	–	competition with immobilised ligand	1 µM	remaining binding	100%
CN[C@@]1(c2ccccc2Cl)CCCCC1=O	enzyme activity	inhibitor	–	30 µM	inhibition	-4%
COc1ncccc1-c1cnn2ccc(N3CCN(C(=O)OC(C)C)CC3)nc12	binding	–	competition with immobilised ligand	1 µM	remaining binding	100%
Nc1ncc(-c2nc(N3CCOCC3)nc(N3CCOCC3)n2)c(C(F)F)n1	binding	–	competition with immobilised ligand	10 µM	remaining binding	89%
COc1cc(Nc2ncc(F)c(Nc3ccc4c(n3)NC(=O)C(C)(C)O4)n2)cc(OC)c1OC	binding	–	competition with immobilised ligand	10 µM	inhibition	0%
